In one assay the test system is B-cell. Briefly: Antiproliferative effects in the human B-cell line transfected with a plasmid in which luciferase gene is under the control of a 630bp, involved in the IL-4 response which induces IgE-GLP activity. The assay is classed as functional, cell-based. The method in brief: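 Viability of the stably transfected BL2 luciferase-reporter clone was measured in cultures run in parallel with the reporter assay. Intact mitochondria were quantified in duplicates, and half-maximal inhibition came from a logistic fit.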
Sequence of Epidermal growth factor receptor (P00533 whole entry): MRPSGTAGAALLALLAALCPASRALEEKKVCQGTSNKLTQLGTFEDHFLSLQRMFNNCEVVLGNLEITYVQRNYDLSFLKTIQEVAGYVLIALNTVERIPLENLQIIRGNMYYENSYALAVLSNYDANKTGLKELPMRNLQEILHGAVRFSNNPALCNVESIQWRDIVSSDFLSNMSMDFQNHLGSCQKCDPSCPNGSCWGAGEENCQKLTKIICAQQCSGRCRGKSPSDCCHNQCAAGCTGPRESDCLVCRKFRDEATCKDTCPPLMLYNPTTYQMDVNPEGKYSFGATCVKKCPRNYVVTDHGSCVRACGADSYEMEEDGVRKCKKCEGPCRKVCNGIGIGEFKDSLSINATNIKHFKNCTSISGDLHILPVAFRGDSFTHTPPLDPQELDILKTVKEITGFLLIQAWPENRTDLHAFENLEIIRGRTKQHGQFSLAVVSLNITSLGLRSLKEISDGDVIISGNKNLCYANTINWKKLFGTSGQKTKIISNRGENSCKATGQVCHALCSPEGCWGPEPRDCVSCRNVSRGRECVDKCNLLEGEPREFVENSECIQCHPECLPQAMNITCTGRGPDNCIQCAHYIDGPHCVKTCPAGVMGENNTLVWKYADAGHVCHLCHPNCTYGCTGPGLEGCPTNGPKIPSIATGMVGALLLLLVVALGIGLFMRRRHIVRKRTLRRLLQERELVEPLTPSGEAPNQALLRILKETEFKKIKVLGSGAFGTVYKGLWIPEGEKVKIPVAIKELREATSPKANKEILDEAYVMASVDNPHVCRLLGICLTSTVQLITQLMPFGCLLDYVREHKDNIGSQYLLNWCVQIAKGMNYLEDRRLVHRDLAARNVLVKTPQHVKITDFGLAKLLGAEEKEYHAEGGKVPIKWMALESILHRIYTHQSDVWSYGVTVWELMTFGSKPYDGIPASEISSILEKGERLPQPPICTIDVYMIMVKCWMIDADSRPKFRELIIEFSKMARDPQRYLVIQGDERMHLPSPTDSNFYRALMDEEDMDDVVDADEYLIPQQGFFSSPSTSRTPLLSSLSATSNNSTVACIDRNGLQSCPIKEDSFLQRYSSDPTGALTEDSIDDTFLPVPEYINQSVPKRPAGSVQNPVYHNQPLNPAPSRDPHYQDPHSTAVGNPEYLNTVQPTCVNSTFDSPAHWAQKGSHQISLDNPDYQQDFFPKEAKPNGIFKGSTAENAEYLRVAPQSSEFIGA
Turning to `C[C@H](Nc1ccnc2ccccc12)c1ccccc1`, the IC50 was over 2000 nM. Same read-out and setting: then `C[C@H](Nc1ncnc2ccsc12)c1ccccc1`, with over 2000 nM.

The molecule `CC[C@H](Nc1ncnc2ccccc12)c1ccccc1` gave an IC50 of over 2000 nM. Same read-out and setting: then `COc1cc2ncnc(N[C@@H](C)c3ccccc3)c2cc1OC`, with over 2000 nM; and `C[C@@H](Nc1ncnc2ccccc12)c1ccc2ccccc2c1`, with over 2000 nM; and `c1ccc(Nc2ncnc3ccccc23)cc1`, with over 2000 nM. The same measure, in the same setting: next, `CSc1nccc(N[C@@H](C)c2ccccc2)n1`: over 2000 nM. Same read-out and setting: then `CC(c1ccccc1)N(C)c1ncnc2ccccc12` (centres undefined), with over 2000 nM. On to `Cc1cc(N[C@@H](C)c2ccccc2)c2ccccc2n1`, for which the IC50 was over 2000 nM. Same read-out and setting: next, `C[C@H](Nc1ncnc2ccccc12)C1CCCCC1`: over 2000 nM; `C[C@H](Nc1nccc2ccccc12)c1ccccc1`: over 2000 nM; `COc1ccc([C@H](C)Nc2ncnc3ccccc23)cc1`: over 2000 nM.

For the molecule `c1ccc2c(c1)CC[C@@H]2Nc1ncnc2ccccc12`, the IC50 is over 2000 nM. The same measure, in the same setting: then `c1ccc2c(c1)CC[C@H]2Nc1ncnc2ccccc12`, with over 2000 nM. As to `Cc1ccc([C@H](C)Nc2ncnc3ccccc23)cc1`, the IC50 was over 2000 nM.

With `Cc1cc2c(N[C@@H](C)c3ccccc3)[nH]cnc-2n1`, the IC50 was over 2000 nM. The same measure, in the same setting: then `C[C@H](Nc1ncnc2sccc12)c1ccccc1`, with over 2000 nM. Same read-out and setting: then `c1ccc(CNc2ncnc3ccccc23)cc1`, with over 2000 nM; and `Cc1csc2ncnc(N[C@@H](C)c3ccccc3)c12`, with 1480 nM; and `C[C@H](Nc1[nH]cnc2ncnc1-2)c1ccccc1`, with over 2000 nM. `C[C@@H](Nc1ncnc2ccccc12)c1ccccc1` showed an IC50 of over 2000 nM. Take `C[C@H](Nc1ncnc2ccccc12)c1ccc(Br)cc1`: the IC50 was over 2000 nM.

In turn, `OC[C@H](Nc1ncnc2ccccc12)c1ccccc1` gave an IC50 of over 2000 nM. Still for that read-out and setting: next, `COc1cccc([C@H](C)Nc2ncnc3ccccc23)c1`: over 2000 nM; `Cc1cc(N[C@@H](C)c2ccccc2)nc(N)n1`: over 2000 nM; `C[C@H](Nc1ncnc2ccccc12)c1ccccc1`: over 2000 nM. On the same count and under the same terms, next, `C[C@@H](Nc1ncnc2ccccc12)C1CCCCC1`: over 2000 nM; `Cc1csc2c(N[C@@H](C)c3ccccc3)ncnc12`: over 2000 nM. Same read-out and setting: then `C[C@H](Nc1ncnc2ccccc12)c1ccc2ccccc2c1`, with 1630 nM.

Another assay addresses Epidermal growth factor receptor (Homo sapiens, UniProt P00533). Briefly: Inhibition of EGF-induced Tyrosine phosphorylation in A431 cells expressing EGF-R.
`C[C@H](Nc1[nH]cnc2c3ccccc3nc1-2)c1ccccc1` had an IC50 of 50 nM.

The species entered for the next assay is Homo sapiens. Briefly: Direct inhibition of the IgE-Germ line promoter (IGE-GLP-RGA) activity which is responsible in synthesis of IgE in human splenocytes. The assay is classed as functional. The essentials: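 BL2 B-cells were stably transfected with luciferase under a 630 bp IgE-germline promoter fragment and selected in G418. Cells were lysed for dual-luciferase readout in duplicates, and IC₅₀ came from a logistic fit.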
For the molecule `C[C@H](Nc1ccnc2ccccc12)c1ccccc1`, the IC50 turned out to be 701 nM.

In the case of `C[C@H](Nc1ncnc2ccsc12)c1ccccc1`, the IC50 is over 2000 nM. Same read-out and setting: next, `CC[C@H](Nc1ncnc2ccccc12)c1ccccc1`: 147 nM; `COc1cc2ncnc(N[C@@H](C)c3ccccc3)c2cc1OC`: over 2000 nM. `C[C@@H](Nc1ncnc2ccccc12)c1ccc2ccccc2c1` registered an IC50 of over 2000 nM. Still for that read-out and setting: then `c1ccc(Nc2ncnc3ccccc23)cc1`, with over 2000 nM; and `CSc1nccc(N[C@@H](C)c2ccccc2)n1`, with 931 nM. On the same count and under the same terms, next, `CC(c1ccccc1)N(C)c1ncnc2ccccc12` (centres undefined): over 2000 nM; `Cc1cc(N[C@@H](C)c2ccccc2)c2ccccc2n1`: over 2000 nM; `C[C@H](Nc1ncnc2ccccc12)C1CCCCC1`: 81 nM.

As for `C[C@H](Nc1nccc2ccccc12)c1ccccc1`, the IC50 is over 2000 nM.

Turning to `COc1ccc([C@H](C)Nc2ncnc3ccccc23)cc1`, 45 nM corresponded to half-maximal inhibition (IC50). For `c1ccc2c(c1)CC[C@@H]2Nc1ncnc2ccccc12`, the IC50 was over 2000 nM. `c1ccc2c(c1)CC[C@H]2Nc1ncnc2ccccc12` gave an IC50 of 1020 nM. The same measure, in the same setting: next, `Cc1ccc([C@H](C)Nc2ncnc3ccccc23)cc1`: 46 nM; `Cc1cc2c(N[C@@H](C)c3ccccc3)[nH]cnc-2n1`: over 2000 nM; `C[C@H](Nc1ncnc2sccc12)c1ccccc1`: 370 nM. On the same count and under the same terms, next, `c1ccc(CNc2ncnc3ccccc23)cc1`: over 2000 nM; `Cc1csc2ncnc(N[C@@H](C)c3ccccc3)c12`: 130 nM; `C[C@H](Nc1[nH]cnc2ncnc1-2)c1ccccc1`: over 2000 nM. Same read-out and setting: then `C[C@@H](Nc1ncnc2ccccc12)c1ccccc1`, with over 2000 nM. `C[C@H](Nc1ncnc2ccccc12)c1ccc(Br)cc1` showed an IC50 of 72 nM.

Molecule `OC[C@H](Nc1ncnc2ccccc12)c1ccccc1` registered an IC50 of 149 nM. Same read-out and setting: next, `COc1cccc([C@H](C)Nc2ncnc3ccccc23)c1`: 23 nM; `Cc1cc(N[C@@H](C)c2ccccc2)nc(N)n1`: over 2000 nM; `C[C@H](Nc1ncnc2ccccc12)c1ccccc1`: 127 nM. The same measure, in the same setting: then `C[C@@H](Nc1ncnc2ccccc12)C1CCCCC1`, with over 2000 nM. On the same count and under the same terms, then `Cc1csc2c(N[C@@H](C)c3ccccc3)ncnc12`, with over 2000 nM; and `C[C@H](Nc1ncnc2ccccc12)c1ccc2ccccc2c1`, with 14 nM.

As usually defined, the IC50 is the concentration at which inhibition is half-maximal. The low end stands for greater potency in that assay, the high end for weaker potency in that assay.
